Test results from ChEMBL document CHEMBL2434962, “Benzohydroxamic acids as potent and selective anti-HCV agents” (Bioorg Med Chem Lett, 2013).
Activity calls are given as the source filed them. No cut-off for these calls is given here.

How the values were obtained:
[1] = Selectivity index, ratio of CC50 for human Huh-luc/neo7 cells to EC50 for HCV
Hepatitis C virus = assay: Antiviral activity against HCV in human Huh-luc/neo7 cells after 72 hrs by luciferase reporter gene assay; type: functional, organism-based, Hepacivirus hominis
Method in brief: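 Huh7 cells persistently carrying full-genome HCV replicon treated with compound (e.g., 0, 1, 5, 25, 125 µM) for 72 h; replicon translation/replication read as firefly luciferase activity; EC50 from dose-response.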

[2] = Cytotoxicity against human HuH7 cells expressing luc/neo after 72 hrs by MTT assay; type: cell-based, Huh-7
Enterovirus C [3] = assay: Antiviral activity against poliovirus infected in human RD cells assessed as nuclear alteration pretreated at 125 uM for 72 hrs followed by viral infection and compound treatment at 250 uM for 7 hrs by Hoechst 33342 staining-based fluorescence microscopy; type: functional, cell-based
Method in brief: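 RD cells were pretreated with compound for 72 h at 125, then infected with poliovirus at an MOI of ~20 or ~600 PFU/cell and held at 250 for 7 h. Nuclear DNA was stained with Hoechst33342, and nuclear alterations were scored by fluorescence microscopy right after infection or at 7 h.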

RD [4] = assay: Cytotoxicity against human RD cells assessed as morphological changes incubated at 125 uM for 72 hrs and at 250 uM for 7 hrs by Hoechst 33342 staining-based fluorescence microscopy; type: cell-based
Method in brief: (§1)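 RD cells incubated 72 h at 125 µM, then 7 h more at 250 µM (time of PV reproduction cycle); monolayer density by light transmission imaging and nuclear morphology by fluorescence microscopy after Hoechst 33342 DNA staining, compared with untreated controls.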

RD [5] = assay: Cytotoxicity against human RD cells assessed as cell density incubated at 125 uM for 72 hrs and at 250 uM for 7 hrs by light transmission spectroscopy relative to vehicle-treated control; type: cell-based; method in brief: as §1
Enterovirus C [6] = assay: Antiviral activity against poliovirus infected in human RD cells assessed as destruction of RD cell monolayer pretreated at 125 uM for 72 hrs followed by viral infection and compound treatment at 250 uM for 7 hrs by light microscopy; type: functional, cell-based
Method in brief: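 RD cells were pretreated with compound for 72 h at 125, then infected with poliovirus at an MOI of ~20 or ~600 PFU/cell and incubated at 250 for 7 h. The integrity of the cell monolayer was examined by light microscopy right after infection or at 7 h.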

SMILES	Ratio CC50/EC50 [1]	EC50 (Hepatitis C virus)	CC50 at 72 h [2]	Activity (Enterovirus C [3])	Activity (RD [4])	Activity (RD [5])	Activity (Enterovirus C [6])
O=C(NO)c1ccccc1F	20	15 µM	300 µM				
COc1cccc(OC)c1C(=O)NO	>16	50 µM	> 800 µM				
CCCCOc1ccccc1C(=O)NO	38	10 µM	380 µM				
COc1ccc(C(=O)NO)cc1	15	12 µM	180 µM				
Cc1cc(Br)ccc1C(=O)NO	240	0.5 µM	120 µM				
COc1ccccc1C(=O)N(C)O		> 300 µM	> 800 µM				
O=C(NO)c1ccc(Cl)cc1	18	3 µM	55 µM				
COCc1ccccc1C(=O)NO	>6	170 µM	> 1000 µM				
NC(=O)c1ccccc1O [SALICYLAMIDE]		> 300 µM	> 800 µM				
COc1cccc(C(=O)NO)c1	8	70 µM	570 µM				
CN(O)C(=O)c1ccccc1		65 µM	400 µM				
Cc1ccc(C(=O)NO)cc1	14	8 µM	110 µM				
O=C(NO)c1ccc(Cl)cc1Cl	175	0.8 µM	140 µM				
NC(=NO)c1ccccc1 [BENZAMIDOXIME]		270 µM	> 800 µM				
N/C(=N\O)c1ccccc1O		140 µM	500 µM				
COc1ccc(C)cc1C(=O)NO	80	10 µM	800 µM				
O=C(NO)c1ccc([N+](=O)[O-])cc1	23	3 µM	70 µM				
CN(O)C(=O)c1ccccc1O		> 300 µM	> 800 µM	inactive	Non-toxic	Non-toxic	inactive
Cc1ccc(C(=O)NO)c(Cl)c1	93	1.5 µM	140 µM				

SMILES	Ratio CC50/EC50 [1]	EC50 (Hepatitis C virus)	CC50 at 72 h [2]	Activity (Enterovirus C [3])	Activity (RD [4])	Activity (RD [5])	Activity (Enterovirus C [6])
COc1ccc([N+](=O)[O-])cc1C(=O)NO	120	3 µM	350 µM				
O=C(NO)c1cccc(Cl)c1	12	10 µM	120 µM				
O=C(NO)c1ccccc1[N+](=O)[O-]	55	1 µM	55 µM				
COc1ccccc1C(N)=O		> 300 µM	> 800 µM				
Cc1ccccc1C(=O)NO	8	85 µM	650 µM				
O=C(NO)c1cccc(Br)c1	26	12 µM	310 µM				
O=C(NO)c1cccc([N+](=O)[O-])c1	32	5 µM	160 µM				
CONC(=O)c1ccccc1O		> 300 µM	> 800 µM				
O=C(NO)c1ccccc1Cl	165	2 µM	330 µM				
O=C(NO)c1ccccc1Br	90	3 µM	270 µM				
CONC(=O)c1ccccc1		> 300 µM	> 800 µM				
Cc1cccc(C(=O)NO)c1	17	20 µM	340 µM				
O=C(NO)c1cc([N+](=O)[O-])ccc1O	>6	160 µM	> 1000 µM				
O=C(NO)c1ccc(Br)cc1	13	2 µM	25 µM				
O=C(NO)c1ccccc1OCCOc1ccccc1C(=O)NO	>23	35 µM	> 800 µM				
CONC(=O)c1ccccc1OC		> 300 µM	> 800 µM				
COc1cc(C)ccc1C(=O)NO	60	15 µM	900 µM				
COc1ccccc1/C(N)=N/O		> 300 µM	> 800 µM				
